Experimental data as given in ChEMBL document CHEMBL3407444, “Novel 2,4-disubstituted pyrimidines as potent, selective, and cell-permeable inhibitors of neuronal nitric oxide synthase” (J Med Chem, 2015).
pIC50, pKi: −log10 of the molar value.

How the values were obtained:
[1] = Selectivity ratio of Ki for recombinant mouse macrophage inducible NOS to Ki for recombinant rat neuronal NOS
[2] = Selectivity ratio of Ki for recombinant bovine endothelial NOS to Ki for recombinant rat neuronal NOS
[3] = target: T1, Nitric oxide synthase, inducible (Mus musculus, UniProt P29477); assay: Binding affinity to recombinant mouse macrophage inducible NOS overexpressed in Escherichia coli assessed as production of nitric oxide from L-arginine measured for 5 mins by oxyhemoglobin NO capture assay
T1 sequence (P29477 whole entry): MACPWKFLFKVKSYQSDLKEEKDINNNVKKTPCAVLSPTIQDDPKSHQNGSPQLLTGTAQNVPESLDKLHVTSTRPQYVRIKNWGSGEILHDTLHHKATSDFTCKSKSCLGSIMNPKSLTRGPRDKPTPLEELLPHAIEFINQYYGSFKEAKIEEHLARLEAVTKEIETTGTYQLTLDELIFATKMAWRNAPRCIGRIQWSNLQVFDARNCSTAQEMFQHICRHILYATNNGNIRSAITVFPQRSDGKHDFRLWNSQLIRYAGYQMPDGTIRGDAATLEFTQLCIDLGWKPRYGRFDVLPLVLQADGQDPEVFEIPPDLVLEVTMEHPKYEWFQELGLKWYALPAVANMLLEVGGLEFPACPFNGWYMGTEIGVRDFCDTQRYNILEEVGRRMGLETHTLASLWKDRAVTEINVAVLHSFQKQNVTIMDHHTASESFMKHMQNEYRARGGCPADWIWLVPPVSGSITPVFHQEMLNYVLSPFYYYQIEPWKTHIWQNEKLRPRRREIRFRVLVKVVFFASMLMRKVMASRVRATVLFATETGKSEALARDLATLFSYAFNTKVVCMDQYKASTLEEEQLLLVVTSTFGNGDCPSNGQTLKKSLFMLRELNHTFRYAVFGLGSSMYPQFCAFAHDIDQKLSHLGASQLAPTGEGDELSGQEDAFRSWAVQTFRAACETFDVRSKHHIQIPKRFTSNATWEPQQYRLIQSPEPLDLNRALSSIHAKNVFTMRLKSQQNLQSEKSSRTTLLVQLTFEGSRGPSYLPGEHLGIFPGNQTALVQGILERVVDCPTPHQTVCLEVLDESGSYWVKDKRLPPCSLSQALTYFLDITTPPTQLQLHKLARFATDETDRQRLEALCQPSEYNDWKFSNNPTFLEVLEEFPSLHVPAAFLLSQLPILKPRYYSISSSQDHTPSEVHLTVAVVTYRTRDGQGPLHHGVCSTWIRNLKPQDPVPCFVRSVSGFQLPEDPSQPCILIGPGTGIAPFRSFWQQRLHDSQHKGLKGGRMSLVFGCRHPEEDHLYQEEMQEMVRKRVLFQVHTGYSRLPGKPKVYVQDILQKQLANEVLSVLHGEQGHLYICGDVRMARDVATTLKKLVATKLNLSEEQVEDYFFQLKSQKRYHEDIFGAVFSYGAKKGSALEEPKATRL

Nitric oxide synthase 3 = target: T2, Nitric oxide synthase 3 (Bos taurus, UniProt P29473); assay: Binding affinity to recombinant bovine endothelial NOS overexpressed in Escherichia coli assessed as production of nitric oxide from L-arginine measured for 5 mins by oxyhemoglobin NO capture assay
T2 sequence (P29473 whole entry): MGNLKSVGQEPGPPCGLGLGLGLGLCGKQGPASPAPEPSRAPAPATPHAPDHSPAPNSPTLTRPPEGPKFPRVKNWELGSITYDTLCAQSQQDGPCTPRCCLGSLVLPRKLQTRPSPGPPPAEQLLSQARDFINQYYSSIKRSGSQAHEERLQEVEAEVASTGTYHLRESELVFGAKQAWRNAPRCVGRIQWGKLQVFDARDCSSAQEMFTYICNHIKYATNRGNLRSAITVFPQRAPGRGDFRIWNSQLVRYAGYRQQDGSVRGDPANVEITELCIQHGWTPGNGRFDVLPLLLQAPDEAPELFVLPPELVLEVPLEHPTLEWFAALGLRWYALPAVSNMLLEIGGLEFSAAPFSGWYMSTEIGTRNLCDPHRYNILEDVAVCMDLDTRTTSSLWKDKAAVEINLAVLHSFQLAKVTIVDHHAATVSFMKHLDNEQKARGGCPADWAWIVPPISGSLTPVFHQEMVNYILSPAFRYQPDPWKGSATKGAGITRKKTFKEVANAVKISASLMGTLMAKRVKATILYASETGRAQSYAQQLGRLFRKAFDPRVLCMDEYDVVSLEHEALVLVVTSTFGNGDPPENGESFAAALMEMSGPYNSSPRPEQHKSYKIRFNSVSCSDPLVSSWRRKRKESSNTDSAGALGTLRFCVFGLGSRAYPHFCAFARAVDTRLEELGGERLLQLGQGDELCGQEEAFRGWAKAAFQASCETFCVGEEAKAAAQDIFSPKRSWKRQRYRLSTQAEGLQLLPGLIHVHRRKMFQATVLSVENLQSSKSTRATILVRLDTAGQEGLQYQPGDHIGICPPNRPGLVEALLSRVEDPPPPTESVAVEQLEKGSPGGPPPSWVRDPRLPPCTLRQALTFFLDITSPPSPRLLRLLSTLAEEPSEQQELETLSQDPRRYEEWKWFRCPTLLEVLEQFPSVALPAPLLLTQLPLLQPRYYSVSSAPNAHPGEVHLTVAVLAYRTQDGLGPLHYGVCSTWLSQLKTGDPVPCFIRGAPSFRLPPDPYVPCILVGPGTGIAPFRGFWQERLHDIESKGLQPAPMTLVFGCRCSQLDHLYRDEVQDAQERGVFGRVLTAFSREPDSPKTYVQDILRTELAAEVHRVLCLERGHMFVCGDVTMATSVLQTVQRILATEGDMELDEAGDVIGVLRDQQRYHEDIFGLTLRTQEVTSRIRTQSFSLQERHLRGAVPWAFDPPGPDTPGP
Procedure, shortened: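 Purified recombinant bovine eNOS (E. coli-expressed) at 37 °C in 100 mM HEPES, 10% glycerol, pH 7.4, with 10 μM L-arginine and tetrahydrobiopterin, 100 μM NADPH, 0.83 mM CaCl2, ~320 units/mL calmodulin, and 3 μM human oxyhemoglobin. Methemoglobin formation read at 401 nm every 22 s for 5 min. Nine inhibitor concentrations (500 μM–50 nM), at least duplicate.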

Nitric oxide synthase 1 [4] = target: Nitric oxide synthase 1 (Homo sapiens, UniProt P29475); assay: Binding affinity to recombinant human neuronal NOS overexpressed in Escherichia coli assessed as production of nitric oxide from L-arginine measured for 5 mins by oxyhemoglobin NO capture assay
Sequence of Nitric oxide synthase 1 (Homo sapiens, UniProt P29475) (P29475 whole entry): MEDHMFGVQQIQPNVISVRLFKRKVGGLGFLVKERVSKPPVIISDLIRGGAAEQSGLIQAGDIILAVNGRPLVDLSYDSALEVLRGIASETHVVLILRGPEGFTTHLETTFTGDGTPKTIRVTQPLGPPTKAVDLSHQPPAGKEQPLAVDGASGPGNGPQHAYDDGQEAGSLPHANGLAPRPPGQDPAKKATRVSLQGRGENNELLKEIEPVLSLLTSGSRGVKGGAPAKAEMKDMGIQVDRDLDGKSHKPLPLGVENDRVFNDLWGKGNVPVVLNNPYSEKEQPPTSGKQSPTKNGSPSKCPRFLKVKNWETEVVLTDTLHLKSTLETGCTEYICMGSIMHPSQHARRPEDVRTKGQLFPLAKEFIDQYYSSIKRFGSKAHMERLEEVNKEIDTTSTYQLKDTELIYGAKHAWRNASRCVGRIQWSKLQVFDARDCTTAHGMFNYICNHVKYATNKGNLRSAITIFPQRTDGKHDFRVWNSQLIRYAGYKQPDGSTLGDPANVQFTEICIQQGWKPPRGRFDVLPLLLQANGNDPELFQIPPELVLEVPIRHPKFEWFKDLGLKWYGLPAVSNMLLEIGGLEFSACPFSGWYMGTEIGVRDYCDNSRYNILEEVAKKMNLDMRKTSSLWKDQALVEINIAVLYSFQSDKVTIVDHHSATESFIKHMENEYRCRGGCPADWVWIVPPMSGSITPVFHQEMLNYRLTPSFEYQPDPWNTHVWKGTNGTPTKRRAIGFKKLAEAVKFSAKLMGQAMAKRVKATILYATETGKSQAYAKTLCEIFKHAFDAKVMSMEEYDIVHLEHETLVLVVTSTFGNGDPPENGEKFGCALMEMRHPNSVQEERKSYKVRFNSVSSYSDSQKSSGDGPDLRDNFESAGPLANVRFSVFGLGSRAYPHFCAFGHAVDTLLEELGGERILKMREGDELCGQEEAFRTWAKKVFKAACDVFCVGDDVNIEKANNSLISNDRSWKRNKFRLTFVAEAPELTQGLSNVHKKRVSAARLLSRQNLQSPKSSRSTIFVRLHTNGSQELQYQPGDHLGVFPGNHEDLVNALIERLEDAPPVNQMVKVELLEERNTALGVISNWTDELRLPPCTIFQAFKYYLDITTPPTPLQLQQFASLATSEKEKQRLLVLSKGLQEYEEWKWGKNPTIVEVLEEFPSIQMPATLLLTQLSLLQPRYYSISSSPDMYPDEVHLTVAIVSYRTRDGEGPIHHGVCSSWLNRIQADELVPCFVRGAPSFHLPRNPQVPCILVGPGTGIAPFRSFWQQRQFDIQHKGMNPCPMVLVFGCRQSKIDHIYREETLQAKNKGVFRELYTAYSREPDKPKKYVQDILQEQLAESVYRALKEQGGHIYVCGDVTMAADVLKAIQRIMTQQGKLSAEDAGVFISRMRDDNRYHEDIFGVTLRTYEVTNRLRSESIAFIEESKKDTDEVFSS

Nitric oxide synthase 1 [5] = target: Nitric oxide synthase 1 (Rattus norvegicus, UniProt P29476); assay: Binding affinity to recombinant rat neuronal NOS overexpressed in Escherichia coli assessed as production of nitric oxide from L-arginine measured for 5 mins by oxyhemoglobin NO capture assay
Sequence of Nitric oxide synthase 1 (Rattus norvegicus, UniProt P29476) (P29476 whole entry): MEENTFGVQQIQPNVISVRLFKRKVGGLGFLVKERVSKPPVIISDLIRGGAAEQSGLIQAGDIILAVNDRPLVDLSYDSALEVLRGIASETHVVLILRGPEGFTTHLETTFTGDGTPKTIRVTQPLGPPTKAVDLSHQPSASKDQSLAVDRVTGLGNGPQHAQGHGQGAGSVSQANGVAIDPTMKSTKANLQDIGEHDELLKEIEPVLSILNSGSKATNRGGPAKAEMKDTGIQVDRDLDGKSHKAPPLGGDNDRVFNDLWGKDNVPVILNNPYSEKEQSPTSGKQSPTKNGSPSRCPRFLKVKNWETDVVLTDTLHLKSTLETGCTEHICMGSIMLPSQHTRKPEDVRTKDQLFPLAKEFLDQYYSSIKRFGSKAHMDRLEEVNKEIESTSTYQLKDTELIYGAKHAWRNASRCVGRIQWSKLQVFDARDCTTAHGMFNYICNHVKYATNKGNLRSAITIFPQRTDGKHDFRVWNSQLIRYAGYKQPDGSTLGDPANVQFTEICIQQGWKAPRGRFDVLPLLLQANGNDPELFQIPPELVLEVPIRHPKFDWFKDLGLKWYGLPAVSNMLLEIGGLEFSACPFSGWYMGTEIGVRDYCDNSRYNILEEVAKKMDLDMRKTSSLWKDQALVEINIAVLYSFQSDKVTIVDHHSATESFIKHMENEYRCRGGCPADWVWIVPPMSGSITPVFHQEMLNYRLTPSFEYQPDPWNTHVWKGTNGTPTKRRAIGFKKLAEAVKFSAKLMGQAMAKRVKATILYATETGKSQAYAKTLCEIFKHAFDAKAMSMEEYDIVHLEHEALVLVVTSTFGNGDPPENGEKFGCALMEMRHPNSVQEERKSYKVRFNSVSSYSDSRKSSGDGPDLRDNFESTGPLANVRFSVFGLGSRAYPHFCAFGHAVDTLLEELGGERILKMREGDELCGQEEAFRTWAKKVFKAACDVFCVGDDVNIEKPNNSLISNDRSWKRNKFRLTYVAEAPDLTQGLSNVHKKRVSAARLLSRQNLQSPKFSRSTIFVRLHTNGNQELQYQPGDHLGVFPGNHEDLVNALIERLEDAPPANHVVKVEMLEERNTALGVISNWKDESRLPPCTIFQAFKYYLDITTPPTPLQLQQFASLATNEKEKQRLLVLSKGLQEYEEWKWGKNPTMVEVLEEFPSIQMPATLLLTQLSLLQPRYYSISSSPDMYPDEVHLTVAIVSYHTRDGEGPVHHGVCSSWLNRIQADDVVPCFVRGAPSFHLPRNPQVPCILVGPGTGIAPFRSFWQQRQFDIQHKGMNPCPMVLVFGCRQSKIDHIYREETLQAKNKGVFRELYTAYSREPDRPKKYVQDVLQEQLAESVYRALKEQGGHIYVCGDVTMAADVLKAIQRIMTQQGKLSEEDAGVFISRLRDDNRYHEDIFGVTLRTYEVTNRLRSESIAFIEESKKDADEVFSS

[6] = Selectivity ratio of Ki for recombinant human neuronal NOS to Ki for recombinant rat neuronal NOS
[7] = Permeability across apical to basolateral side in human Caco2 cells assessed as drug recovery at 10 uM after 2 hrs by LC/MS/MS analysis; type: ADME, cell-based; settings: caco-2, 2 h
Procedure, shortened: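 Caco-2 monolayers grown 3 weeks, integrity checked by Lucifer yellow transport. Compound 10 μM for 2 h added apically; apical buffer HBSS/10 mM HEPES with glucose, pH 6.5, basolateral transport buffer pH 7.4. Receiver side sampled and quantified by LC/MS/MS; recovery reported.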

[8] = target: T3, Alpha-2C adrenergic receptor (Homo sapiens) (UniProt P18825); assay: Binding affinity to human adrenergic alpha-2C receptor at 10 uM after 90 mins by radioligand displacement assay relative to control
T3 sequence (whole entry): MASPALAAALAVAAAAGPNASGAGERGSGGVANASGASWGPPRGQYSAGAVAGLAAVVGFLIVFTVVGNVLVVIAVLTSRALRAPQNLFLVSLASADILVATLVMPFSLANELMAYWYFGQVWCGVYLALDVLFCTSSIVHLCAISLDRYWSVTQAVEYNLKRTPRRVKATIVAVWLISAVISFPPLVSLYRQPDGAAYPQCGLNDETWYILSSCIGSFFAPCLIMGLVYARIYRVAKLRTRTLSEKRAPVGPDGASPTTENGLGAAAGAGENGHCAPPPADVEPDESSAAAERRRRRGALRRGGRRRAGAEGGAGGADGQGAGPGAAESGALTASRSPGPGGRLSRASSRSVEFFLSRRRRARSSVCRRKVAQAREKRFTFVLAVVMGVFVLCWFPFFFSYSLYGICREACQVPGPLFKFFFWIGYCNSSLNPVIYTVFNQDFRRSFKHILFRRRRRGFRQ

[9] = target: D(3) dopamine receptor (Homo sapiens) (UniProt P35462); settings: 10 uM
Sequence of D(3) dopamine receptor (Homo sapiens) (P35462 whole entry): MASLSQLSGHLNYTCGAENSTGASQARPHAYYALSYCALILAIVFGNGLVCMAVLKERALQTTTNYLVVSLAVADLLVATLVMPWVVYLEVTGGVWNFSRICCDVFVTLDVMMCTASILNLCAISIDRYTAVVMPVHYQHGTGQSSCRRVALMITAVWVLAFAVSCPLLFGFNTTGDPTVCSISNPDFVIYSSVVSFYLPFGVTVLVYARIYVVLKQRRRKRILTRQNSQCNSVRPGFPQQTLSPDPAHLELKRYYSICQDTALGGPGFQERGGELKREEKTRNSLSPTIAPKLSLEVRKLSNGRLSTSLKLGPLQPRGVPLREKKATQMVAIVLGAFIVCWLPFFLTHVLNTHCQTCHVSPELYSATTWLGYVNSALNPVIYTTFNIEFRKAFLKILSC

[10] = target: T4, Alpha-2C adrenergic receptor (Homo sapiens, UniProt P18825); assay: Binding affinity to human adrenergic alpha-2C receptor after 90 mins by radioligand displacement assay
T4 sequence (P18825 whole entry): T3 sequence (whole entry)

[11] = target: 5-hydroxytryptamine receptor 2A (Homo sapiens) (UniProt P28223); assay: Binding affinity to human 5-HT2A receptor at 10 uM after 90 mins by radioligand displacement assay relative to control
[12] = target: T5, 5-hydroxytryptamine receptor 1A (Homo sapiens) (UniProt P08908); settings: 10 uM
T5 sequence (whole entry): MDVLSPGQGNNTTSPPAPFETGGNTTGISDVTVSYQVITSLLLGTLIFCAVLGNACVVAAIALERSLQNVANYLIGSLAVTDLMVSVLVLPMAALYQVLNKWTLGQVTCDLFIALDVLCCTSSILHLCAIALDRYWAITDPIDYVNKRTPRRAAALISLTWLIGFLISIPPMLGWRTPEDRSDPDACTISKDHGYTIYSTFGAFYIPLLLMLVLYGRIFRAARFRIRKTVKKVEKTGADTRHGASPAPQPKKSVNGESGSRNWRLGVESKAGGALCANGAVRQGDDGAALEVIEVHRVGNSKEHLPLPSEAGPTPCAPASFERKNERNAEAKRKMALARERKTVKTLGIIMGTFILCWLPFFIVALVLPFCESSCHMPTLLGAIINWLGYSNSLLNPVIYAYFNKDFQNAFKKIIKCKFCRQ

[13] = target: T6, Sigma non-opioid intracellular receptor 1 (Homo sapiens, UniProt Q99720); assay: Binding affinity to human sigma-1 receptor at 10 uM after 90 mins by radioligand displacement assay relative to control
T6 sequence (Q99720 whole entry): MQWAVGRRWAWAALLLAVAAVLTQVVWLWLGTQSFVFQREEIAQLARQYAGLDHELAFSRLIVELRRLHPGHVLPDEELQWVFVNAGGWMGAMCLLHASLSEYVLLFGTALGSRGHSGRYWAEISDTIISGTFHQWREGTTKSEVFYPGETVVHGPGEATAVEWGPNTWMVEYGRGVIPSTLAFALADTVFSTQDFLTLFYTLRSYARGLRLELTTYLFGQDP

CYP2C19 = CYP2C19 (Homo sapiens, UniProt P33261); assay: Inhibition of human liver microsomal CYP2C19 using S-mephenytoin as substrate at 10 uM preincubated for 5 mins followed by NADPH addition measured after 20 mins by LC-MS/MS analysis; type: ADME; settings: liver microsomes, probe S-mephenytoin
Sequence of CYP2C19 (P33261 whole entry): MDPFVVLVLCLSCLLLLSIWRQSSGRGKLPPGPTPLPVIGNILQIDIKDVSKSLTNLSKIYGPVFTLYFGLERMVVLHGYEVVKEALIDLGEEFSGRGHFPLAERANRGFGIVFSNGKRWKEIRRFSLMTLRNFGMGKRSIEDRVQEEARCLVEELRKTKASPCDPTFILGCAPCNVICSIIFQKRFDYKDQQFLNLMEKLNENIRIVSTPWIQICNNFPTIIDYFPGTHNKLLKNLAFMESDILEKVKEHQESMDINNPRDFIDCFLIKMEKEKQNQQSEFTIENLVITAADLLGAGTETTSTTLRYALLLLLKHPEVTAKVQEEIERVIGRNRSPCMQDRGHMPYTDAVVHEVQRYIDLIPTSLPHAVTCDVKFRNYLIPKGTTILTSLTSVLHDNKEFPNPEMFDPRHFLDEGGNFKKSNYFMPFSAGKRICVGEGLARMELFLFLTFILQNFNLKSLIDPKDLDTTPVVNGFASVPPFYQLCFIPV
Procedure, shortened: (§1)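 Human liver microsomes in Kphos buffer, test compound at 10 μM (DMSO). Probe substrate added and preincubated 5 min at 37 °C, then started with NADPH. Incubation times: CYP3A4 (midazolam) 5 min, CYP2D6 (bufuralol) 10 min, CYP2C19 (S-mephenytoin) 20 min. Stopped with cold acetonitrile containing internal standard. Metabolites measured by LC-MS/MS; % inhibition from peak-area ratios relative to DMSO control.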

[14] = target: T6, Sigma non-opioid intracellular receptor 1; assay: Binding affinity to human sigma-1 receptor after 90 mins by radioligand displacement assay
CYP2D6 = CYP2D6 (Homo sapiens, UniProt P10635); assay: Inhibition of human liver microsomal CYP2D6 using bufuralol as substrate at 10 uM preincubated for 5 mins followed by NADPH addition measured after 10 mins by LC-MS/MS analysis; type: ADME; settings: liver microsomes, probe bufuralol; procedure, shortened: as §1
Sequence of CYP2D6 (P10635 whole entry): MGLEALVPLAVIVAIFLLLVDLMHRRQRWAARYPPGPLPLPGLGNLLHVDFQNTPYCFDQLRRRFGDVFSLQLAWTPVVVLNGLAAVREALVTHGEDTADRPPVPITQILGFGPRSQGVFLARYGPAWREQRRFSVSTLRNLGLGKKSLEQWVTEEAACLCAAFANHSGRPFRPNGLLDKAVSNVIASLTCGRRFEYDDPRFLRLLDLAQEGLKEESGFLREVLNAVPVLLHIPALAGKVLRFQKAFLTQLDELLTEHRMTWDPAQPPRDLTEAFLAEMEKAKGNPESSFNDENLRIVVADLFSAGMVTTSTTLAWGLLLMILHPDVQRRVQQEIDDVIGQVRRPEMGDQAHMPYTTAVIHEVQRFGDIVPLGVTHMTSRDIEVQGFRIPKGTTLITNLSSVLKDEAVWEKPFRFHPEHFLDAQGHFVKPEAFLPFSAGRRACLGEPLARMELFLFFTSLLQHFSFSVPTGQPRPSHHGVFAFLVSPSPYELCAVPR

CYP3A4 = CYP3A4 (Homo sapiens, UniProt P08684); assay: Inhibition of human liver microsomal CYP3A4 using midazolam as substrate at 10 uM preincubated for 5 mins followed by NADPH addition measured after 5 mins by LC-MS/MS analysis; type: ADME; settings: liver microsomes, probe midazolam; procedure, shortened: as §1
Sequence of CYP3A4 (P08684 whole entry): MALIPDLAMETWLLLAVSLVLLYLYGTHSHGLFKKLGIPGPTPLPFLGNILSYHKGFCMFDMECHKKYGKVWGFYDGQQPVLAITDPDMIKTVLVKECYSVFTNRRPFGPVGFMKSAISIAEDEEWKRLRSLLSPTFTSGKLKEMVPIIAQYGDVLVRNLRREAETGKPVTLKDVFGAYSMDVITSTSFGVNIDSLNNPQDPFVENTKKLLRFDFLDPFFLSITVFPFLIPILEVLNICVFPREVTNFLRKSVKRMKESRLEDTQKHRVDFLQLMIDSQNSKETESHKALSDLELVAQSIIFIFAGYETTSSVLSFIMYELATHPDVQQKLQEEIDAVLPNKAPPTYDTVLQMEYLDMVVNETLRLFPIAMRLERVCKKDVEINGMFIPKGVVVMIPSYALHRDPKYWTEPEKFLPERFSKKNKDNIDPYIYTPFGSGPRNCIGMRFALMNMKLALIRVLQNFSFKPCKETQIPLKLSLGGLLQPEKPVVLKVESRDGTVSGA

Homo sapiens = species on record: Homo sapiens; assay: Binding affinity to human sigma-2 receptor at 10 uM after 90 mins by radioligand displacement assay relative to control
[15] = Inhibition of calmodulin-dependent bovine neuronal NOS using [3H]-arginine as substrate assessed as citrulline formation after 30 mins; design: species or system Bos taurus

Compound: Fc1cccc(CCNCCNc2ccnc(-n3ccnc3)n2)c1
- Ratio Ki [1]: 17
- Ratio Ki [2]: 109

Compound: Fc1cccc(CCCNCc2ccnc(-n3ccnc3)n2)c1
- Ratio Ki [1]: 4
- Ratio Ki [2]: 33

Compound: Fc1cccc(C[C@@H]2C[C@H]2NCCc2ccnc(-n3ccnc3)n2)c1
- pKi [3]: 5.67
- pKi (Nitric oxide synthase 3): 4.99
- pKi (Nitric oxide synthase 1 [4]): 6.86
- pKi (Nitric oxide synthase 1 [5]): 7.74

Compound: Fc1cccc(C[C@H]2C[C@@H]2NCCc2ccnc(-n3ccnc3)n2)c1
- pKi [3]: 5.52
- pKi (Nitric oxide synthase 3): 4.40
- pKi (Nitric oxide synthase 1 [4]): 6.06
- pKi (Nitric oxide synthase 1 [5]): 6.82

Compound: Fc1cccc(C2CC2CNCCc2ccnc(-n3ccnc3)n2)c1 (stereo not given)
- Ratio Ki [6]: 6.4
- Ratio Ki [1]: 34
- Ratio Ki [2]: 71

Compound: Cc1cncn1-c1nccc(CCNCCCc2cccc(F)c2)n1
- pKi [3]: 4.62
- pKi (Nitric oxide synthase 3): 4.81
- pKi (Nitric oxide synthase 1 [4]): 6.52
- pKi (Nitric oxide synthase 1 [5]): 7.22

Compound: Clc1cccc(CCCNCCc2ccnc(-n3ccnc3)n2)c1
- Ratio Ki [6]: 3.9
- pKi [3]: 6.04
- Ratio Ki [1]: 28
- Ratio Ki [2]: 253

Compound: Cl.Fc1cccc(CCCNCCc2ccnc(-n3ccnc3)n2)c1
- Drug recovery [7]: 73%
- inhibition [8]: 95%
- inhibition [9]: 87%
- pKi [10]: 6.70
- inhibition [11]: 88%
- inhibition [12]: 83%
- inhibition [13]: 94%
- inhibition at 20 min, 10 µM (CYP2C19): > 70%
- pKi [14]: 6.70
- inhibition at 10 min, 10 µM (CYP2D6): > 70%
- inhibition at 5 min, 10 µM (CYP3A4): > 70%
- inhibition (Homo sapiens): 88%

Compound: c1c[nH]cn1 [IMIDAZOLE]
- pIC50 [15]: 3.70

Compound: c1ccc(-n2ccnc2)cc1
- pIC50 [15]: 4.60

Compound: Cc1nccn1-c1nccc(CCNCCCc2cccc(F)c2)n1
- pKi (Nitric oxide synthase 1 [5]): 4.94

Compound: Fc1cccc(CCCNCCc2ccnc(-n3cncn3)n2)c1
- pKi (Nitric oxide synthase 1 [5]): 4.57

Compound: Cc1cn(-c2nccc(CCNCCCc3cccc(F)c3)n2)cn1
- pKi (Nitric oxide synthase 1 [5]): 4.09
